Data set [1] in a line: folding enthalpy; higher = less favourable; fluorescence melt of hairpins on a sequencing array, two-state fit. The conditions noted are these: sodium 0.088 M. The gist of the method: (§1)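 Cy3 fluorescence of library hairpins on a sequenced MiSeq flow cell, with annealed Cy3 and quencher oligos, was imaged in 50 mM Na-HEPES pH 8.0, 25 mM NaCl in 2.5 °C steps up to 60 °C. Signals were normalised to pre-quench Cy3 and to control variants. Melting temperature and folding enthalpy came from bootstrapped two-state fits, inverse-variance combined over four replicates. Fitted temperatures were raised by 9.35 °C to match UV melts.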

Data set [2] is described as follows: melting temperature; fluorescence melt of hairpins on a sequencing array, two-state fit, raised by 9.35 °C to match UV melts. Conditions: sodium 0.088 M. The gist of the method:
as §1

As for GATCGTAGCGACGATC ((((((....)))))), in data set [1], the folding enthalpy was -38.9 kcal/mol. For the same sequence, in data set [2], the Tm was determined as 54.9 °C.
Taken in the same sequence, the figures for GATCGTAGCTACGATC ((((((....)))))) were -43.2 kcal/mol and 59 °C.
The like results for GATCGTAGGTACGATC ((((((....)))))) were, in that order, -38.9 kcal/mol and 55.8 °C.
On to GATCGTAGTGACGATC ((((((....)))))), for which, in data set [1], the folding enthalpy is -33.7 kcal/mol. In addition, the Tm in data set [2] worked out at 56.6 °C.
Taken in the same sequence, the figures for GATCGTAGTTACGATC ((((((....)))))) were -30.9 kcal/mol and 56.8 °C.
As for GATCGTATCCACGATC ((((((....)))))), the folding enthalpy in data set [1] is -35.3 kcal/mol. Besides, the Tm in data set [2] was 56.9 °C.
The like results for GATCGTCAGTACGATC ((((((....)))))) were, in that order, -42.8 kcal/mol and 53.7 °C.
As to GATCGTCCAACGATC ((((((...)))))), the folding enthalpy in data set [1] is -39.4 kcal/mol. The Tm in data set [2] is 55.6 °C.
As for GATCGTCCCACGATC ((((((...)))))), in data set [1], the folding enthalpy was -38.5 kcal/mol. For the same sequence, the Tm in data set [2] came out at 57.6 °C.
The like results for GATCGTCCCTACGATC ((((((....)))))) were, in that order, -43.9 kcal/mol and 55 °C.
Regarding GATCGTCGCACGATC ((((((...)))))), the folding enthalpy in data set [1] is -37.9 kcal/mol. Further, the Tm in data set [2] came out at 58.2 °C.
For GATCGTCGCGACGATC ((((((....)))))), in data set [1], the folding enthalpy is -37.5 kcal/mol. For the same sequence, the Tm in data set [2] was 67.6 °C.
Taken in the same sequence, the figures for GATCGTCGTTACGATC ((((((....)))))) were -36 kcal/mol and 55.6 °C.
The like results for GATCGTCTCTACGATC ((((((....)))))) were, in that order, -38.4 kcal/mol and 54.5 °C.
Taken in the same sequence, the figures for GATCGTGAAACGATC ((((((...)))))) were -36.8 kcal/mol and 66.8 °C.
For GATCGTGAACACGATC ((((((....)))))), the folding enthalpy in data set [1] was -34.5 kcal/mol. Moreover, the Tm in data set [2] was found to be 63.6 °C.
Consider GATCGTGACGACGATC ((((((....)))))), for which, in data set [1], the folding enthalpy was -39.2 kcal/mol. Moreover, the Tm in data set [2] was 56.8 °C.
Taken in the same sequence, the figures for GATCGTGATGACGATC ((((((....)))))) were -37.8 kcal/mol and 54.4 °C.
For GATCGTGCCGACGATC ((((((....)))))), the folding enthalpy in data set [1] is -49.2 kcal/mol. In data set [2], the Tm was determined as 56.4 °C.
Taken in the same sequence, the figures for GATCGTGCGAACGATC ((((((....)))))) were -32.9 kcal/mol and 64.1 °C.
Taken in the same sequence, the figures for GATCGTGCGTACGATC ((((((....)))))) were -39.5 kcal/mol and 55 °C.
The like results for GATCGTGCTTACGATC ((((((....)))))) were, in that order, -38.4 kcal/mol and 56.4 °C.
Regarding GATCGTGGAAACATGATC ((((.((....)).)))), the folding enthalpy in data set [1] is -43.8 kcal/mol. For the same sequence, in data set [2], the Tm was 47.5 °C.
The like results for GATCGTGTAGACGATC ((((((....)))))) were, in that order, -39.8 kcal/mol and 59.6 °C.
Taken in the same sequence, the figures for GATCGTGTGTACGATC ((((((....)))))) were -40.9 kcal/mol and 54.7 °C.
On to GATCGTTAAGACGATC ((((((....)))))), for which the folding enthalpy in data set [1] is -43.2 kcal/mol. In addition, in data set [2], the Tm came to 55.4 °C.
The like results for GATCGTTACTACGATC ((((((....)))))) were, in that order, -42.8 kcal/mol and 55.1 °C.
The like results for GATCGTTCGGACGATC ((((((....)))))) were, in that order, -37.8 kcal/mol and 56.9 °C.
The like results for GATCGTTCGTACGATC ((((((....)))))) were, in that order, -44.1 kcal/mol and 55.5 °C.
In the case of GATCGTTCTACGATC ((((((...)))))), in data set [1], the folding enthalpy was -35.3 kcal/mol. The Tm in data set [2] is 59.6 °C.
The like results for GATCGTTGAACGATC ((((((...)))))) were, in that order, -32.2 kcal/mol and 53.6 °C.
As for GATCGTTGCAACGATC ((((((....)))))), the folding enthalpy in data set [1] was -59.5 kcal/mol. The Tm in data set [2] was determined as 59.2 °C.
As to GATCGTTGCCACGATC ((((((....)))))), in data set [1], the folding enthalpy was -39.9 kcal/mol. The Tm in data set [2] stood at 54.5 °C.
Consider GATCGTTGGGACGATC ((((((....)))))), for which the folding enthalpy in data set [1] is -36.7 kcal/mol. Besides, the Tm in data set [2] stood at 59 °C.
The like results for GATCGTTGTACGATC ((((((...)))))) were, in that order, -38.8 kcal/mol and 61.1 °C.
With GATCGTTTAGACGATC ((((((....)))))), the folding enthalpy in data set [1] is -38.2 kcal/mol. Also, in data set [2], the Tm is 55.6 °C.
Taken in the same sequence, the figures for GATCGTTTGACGATC ((((((...)))))) were -24.6 kcal/mol and 55.5 °C.
Taken in the same sequence, the figures for GATCGTTTGGACGATC ((((((....)))))) were -44.5 kcal/mol and 56.3 °C.

For the origin of these results see the array DNA melting data of Ke et al. (doi:10.1101/2024.01.08.574731).
